The values that follow come from ChEMBL document CHEMBL2406952, “Identification of vitamin d3-based hedgehog pathway inhibitors that incorporate an aromatic a-ring isostere” (ACS Med Chem Lett, 2013).

Molecules are shown by their SMILES. pIC50: −log10 of the molar value. Activity calls are given as the source filed them. The calls are words filed in the database; no cut-off is given here.

Holding throughout (format): cell-based
The target of test [1] is T1, Vitamin D3 receptor (Mus musculus) (UniProt P48281).
T1 sequence (whole entry): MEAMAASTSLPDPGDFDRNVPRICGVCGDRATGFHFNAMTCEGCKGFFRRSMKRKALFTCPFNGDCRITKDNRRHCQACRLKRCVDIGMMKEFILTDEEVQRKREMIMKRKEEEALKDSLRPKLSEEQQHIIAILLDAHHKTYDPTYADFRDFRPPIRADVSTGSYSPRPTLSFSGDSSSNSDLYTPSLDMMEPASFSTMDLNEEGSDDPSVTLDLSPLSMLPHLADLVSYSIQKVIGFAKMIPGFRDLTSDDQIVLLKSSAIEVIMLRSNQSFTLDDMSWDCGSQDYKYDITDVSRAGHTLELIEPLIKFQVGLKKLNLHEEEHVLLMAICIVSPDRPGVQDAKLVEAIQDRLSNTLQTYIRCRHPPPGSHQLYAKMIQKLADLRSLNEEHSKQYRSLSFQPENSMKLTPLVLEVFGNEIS
Description: Activation of VDR in mouse ASZ001 cells assessed as upregulation of Cyp24A1 mRNA expression at 5 to 10 uM after 48 hrs by RT-PCR analysis. The gist of the method:
(§1)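 Cells exposed to compound for 48 h; Cyp24A1 mRNA expression measured and expressed relative to DMSO vehicle-treated cells, set as 1.0.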

The target in test [2] is T2, Vitamin D3 receptor (Homo sapiens) (UniProt P11473).
T2 sequence (whole entry): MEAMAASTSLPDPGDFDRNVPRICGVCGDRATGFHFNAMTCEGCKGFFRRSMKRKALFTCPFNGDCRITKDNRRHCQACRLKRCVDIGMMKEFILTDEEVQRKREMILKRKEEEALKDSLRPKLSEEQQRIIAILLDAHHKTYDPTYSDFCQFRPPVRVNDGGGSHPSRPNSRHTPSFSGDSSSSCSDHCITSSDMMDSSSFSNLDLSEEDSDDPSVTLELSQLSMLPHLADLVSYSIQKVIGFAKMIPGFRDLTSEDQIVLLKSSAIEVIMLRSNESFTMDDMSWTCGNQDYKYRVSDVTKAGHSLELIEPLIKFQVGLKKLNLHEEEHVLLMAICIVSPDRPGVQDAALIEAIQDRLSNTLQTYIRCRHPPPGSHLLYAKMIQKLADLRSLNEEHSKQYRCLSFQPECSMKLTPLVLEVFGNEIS
Description: Activation of VDR in human DaOY cells assessed as upregulation of Cyp24A1 mRNA expression at 5 uM after 48 hrs by RT-PCR analysis relative to DMSO-treated control. The gist of the method: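 Cyp24A1 mRNA measured after 48 h exposure to analogue and normalized to ActinB, expressed relative to DMSO vehicle-treated cells (set as 1.0). Single concentrations tested were 2.5, 5 or 10 μM.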

The nature of test [3]: Inhibition of Hedgehog signaling in human DaOY cells assessed as downregulation of Gli1 mRNA expression after 48 hrs by RT-PCR analysis. In short, it runs like this: (§2)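 Gli1 mRNA dose-response after 48 h compound incubation, used to derive IC50 (μM). Each value comes from at least two separate experiments, each performed in triplicate.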
A short description of test [4]: Inhibition of Hedgehog signaling in mouse ASZ001 cells assessed as downregulation of Gli1 mRNA expression after 48 hrs by RT-PCR analysis. Conditions: ASZ001, 48 h. The gist of the method:
as §2

Test [5] has as its target T1, Vitamin D3 receptor (Mus musculus). Put plainly: Activation of VDR in mouse M210B4 cells assessed as upregulation of Cyp24A1 mRNA expression at 5 uM after 24 hrs by RT-PCR analysis relative to DMSO-treated control. In short, it runs like this:
(§3)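 Cyp24A1 mRNA normalized to ActinB and expressed relative to DMSO vehicle (set to 1.0). Cells treated for 24 h at 5 μM (some agents at 1 μM).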

Test [6] can be described thus: Inhibition of Hedgehog signaling in mouse M210B4 cells assessed as downregulation of Gli1 mRNA expression at 10 uM after 24 hrs by RT-PCR analysis relative to 20(S)-hydroxycholesterol and 22(S)-hydroxycholesterol. The gist of the method: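 M2-10B4 murine bone marrow stromal cells, Hh-responsive, treated for 24 h. Gli1 mRNA normalized to ActinB. Positive control 20(S)-hydroxycholesterol:22(S)-hydroxycholesterol (5 μM each) set as 100% pathway signaling. Values given as % of this level.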

Test [7] can be described thus: Inhibition of Hedgehog signaling in mouse M210B4 cells assessed as downregulation of Ptch mRNA expression after 24 hrs by RT-PCR analysis. The following applies: M210B4, 24 h. The gist of the method:
(§4)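 Oxysterol-stimulated cells (20(S)- plus 22(S)-hydroxycholesterol, 5 μM each) were treated with compound across a dose range for 24 h. Gli1 and Ptch mRNA were normalized to ActinB, and IC50 values were derived. VD3 was dosed up to 10 μM.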

Test [8] can be described thus: Inhibition of Hedgehog signaling in mouse M210B4 cells assessed as downregulation of Gli1 mRNA expression after 24 hrs by RT-PCR analysis. Conditions: M210B4, 24 h. In short, it runs like this: as §4
Test [9] is described as follows: Inhibition of Hedgehog signaling in mouse C3H10T1/2 cells assessed as downregulation of Ptch mRNA expression after 24 hrs by RT-PCR analysis. Conditions: C3H 10T1/2, 24 h. The gist of the method:
as §4

Test [10] in a line: Inhibition of Hedgehog signaling in mouse C3H10T1/2 cells assessed as downregulation of Gli1 mRNA expression after 24 hrs by RT-PCR analysis. Conditions: C3H 10T1/2, 24 h. In short, it runs like this: as §4
The target of test [11] is T1, Vitamin D3 receptor (Mus musculus). Description: Activation of VDR in mouse C3H10T1/2 cells assessed as upregulation of Cyp24A1 mRNA expression at 5 uM after 24 hrs by RT-PCR analysis relative to DMSO-treated control. Conditions: C3H 10T1/2. The gist of the method:
as §3

The nature of test [12]: Inhibition of Hedgehog signaling in mouse C3H10T1/2 cells assessed as downregulation of Gli1 mRNA expression at 5 uM after 24 hrs by RT-PCR analysis relative to 20(S)-hydroxycholesterol and 22(S)-hydroxycholesterol. The following applies: C3H 10T1/2. In short, it runs like this: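 Endogenous Gli1 mRNA measured after 24 h at 5 μM and normalized to ActinB with DMSO vehicle set to 1.0. Cells stimulated with 20(S)-hydroxycholesterol plus 22(S)-hydroxycholesterol (5 μM each) define 100% pathway activity, and the analogue effect is given as % of this level.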

Test [13] addresses T1, Vitamin D3 receptor (Mus musculus). Put plainly: Activation of VDR in mouse ASZ001 cells assessed as upregulation of Cyp24A1 mRNA expression at =< 2.5 uM after 48 hrs by RT-PCR analysis. In short, it runs like this:
as §1

As usually defined, the pIC50 is −log10 of the IC50, conventionally taken in molar units. The inhibition is the percentage by which the read-out fell short of the control. With `C=C1CC[C@H](O)C/C1=C/C=C1\CCC[C@]2(C)[C@@H]([C@H](C)CCCC(C)C)CC[C@@H]12` [CHOLECALCIFEROL], the outcome in [1] and in test [13] was Active. Besides, the fold change (FC) in [2] stood at 149; in test [5] it was 274; in test [11], 8340. Besides, the pIC50 in test [3] was < 5.00; in [4] it was 5.68; in test [7], < 5.00; in test [8], < 5.00; in test [9] it was 5.54; in test [10], 5.39. The inhibition in test [6] is 53%. Moreover, in [12], the Gli1 mRNA level (% of OHC control) was 35.7%.
